# Several values for one entry are separate records, joined by “and”; a condition that tells them apart may be missing. Equal values may be shown once.
# Tested on: U2OS
# Test: Multiplex assay against U2OS
# Assay type: toxicity, cell-based
# Settings: human
# Procedure, shortened: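 Four dyes were applied at seeding to live cells: Hoechst33342, BioTracker Green Microtubule Cytoskeleton Dye, MitoTracker Red and Annexin V Alexa Fluor 680. Imaging after compound addition used a CQ1 microscope at 37°C and 5% CO2. CellPathfinder machine-learning gating then sorted cells into Hoechst high-intensity objects or normal cells, normal cells into healthy, pyknosed or fragmented nuclei, and pyknosed cells into mitotic or apoptotic, with tubulin, mitochondrial-mass and membrane-permeability phenotypes given as per cents of healthy-nucleus cells.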
# [1] = 12 h, 1 µM, compound concentration 1 uM
# [2] = 12 h, 10 µM, compound concentration 10 uM
# [3] = 24 h, 1 µM, compound concentration 1 uM
# [4] = 24 h, 10 µM, compound concentration 10 uM
# [5] = 48 h, 1 µM, compound concentration 1 uM
# [6] = 48 h, 10 µM, compound concentration 10 uM
structure (smiles),measurement,setting,value
CC1(COc2ccc3c(c2)ncn3-c2ccc3cccc(N4CCC(N)CC4)c3n2)COC1 [CRENOLANIB],Population Apoptotic (%),[1],58% and 25%
same,Population Fragmented Nuclei (%),[1],36% and 28%
same,Population Healthy Nuclei (%),[1],50% and 60%
same,Population Hoechst High Intensity Objects (%),[1],9% and 13%
same,Population Membrane Permeable-Phenotype (%),[1],87% and 82%
same,Population Mitochondria Different-Phenotype (%),[1],51% and 73%
same,Population Mitotic Cells (%),[1],41% and 75%
same,Population Normal (%),[1],90% and 86%
same,Population Pyknosed Nuclei (%),[1],13% and 10%
same,Population Tubulin-Different-Phenotype (%),[1],92% and 88%
same,Total Cell Count,[1],143 and 86
same,Population Apoptotic (%),[2],81% and 92%
same,Population Fragmented Nuclei (%),[2],43% and 37%
same,Population Healthy Nuclei (%),[2],11% and 21%
same,Population Hoechst High Intensity Objects (%),[2],21% and 24%
same,Population Membrane Permeable-Phenotype (%),[2],76% and 47%
same,Population Mitochondria Different-Phenotype (%),[2],80% and 76%
same,Population Mitotic Cells (%),[2],18% and 7%
same,Population Normal (%),[2],78% and 75%
same,Population Pyknosed Nuclei (%),[2],44% and 41%
same,Population Tubulin-Different-Phenotype (%),[2],88% and 85%
same,Total Cell Count,[2],274
same,Population Apoptotic (%),[3],71% and 54%
same,Population Fragmented Nuclei (%),[3],39% and 25%
same,Population Healthy Nuclei (%),[3],45% and 62%
same,Population Hoechst High Intensity Objects (%),[3],9% and 10%
same,Population Membrane Permeable-Phenotype (%),[3],71% and 67%
same,Population Mitochondria Different-Phenotype (%),[3],62% and 67%
same,Population Mitotic Cells (%),[3],28% and 45%
same,Population Normal (%),[3],90% and 89%
same,Population Pyknosed Nuclei (%),[3],14% and 12%
same,Population Tubulin-Different-Phenotype (%),[3],87% and 72%
same,Total Cell Count,[3],156 and 98
same,Population Apoptotic (%),[4],93% and 100%
same,Population Fragmented Nuclei (%),[4],46% and 53%
same,Population Healthy Nuclei (%),[4],8% and 11%
same,Population Hoechst High Intensity Objects (%),[4],37% and 36%
same,Population Membrane Permeable-Phenotype (%),[4],42% and 44%
same,Population Mitochondria Different-Phenotype (%),[4],50% and 77%
same,Population Mitotic Cells (%),[4],6% and 0%
same,Population Normal (%),[4],62% and 63%
same,Population Pyknosed Nuclei (%),[4],45% and 34%
same,Population Tubulin-Different-Phenotype (%),[4],50% and 77%
same,Total Cell Count,[4],254
same,Population Apoptotic (%),[5],88% and 62%
same,Population Fragmented Nuclei (%),[5],41% and 37%
same,Population Healthy Nuclei (%),[5],43% and 48%
same,Population Hoechst High Intensity Objects (%),[5],8% and 4%
same,Population Membrane Permeable-Phenotype (%),[5],35% and 53%
same,Population Mitochondria Different-Phenotype (%),[5],40% and 37%
same,Population Normal (%),[5],91% and 95%
same,Population Pyknosed Nuclei (%),[5],14% and 13%
same,Population Tubulin-Different-Phenotype (%),[5],44% and 51%
same,Total Cell Count,[5],186
same,Population Apoptotic (%),[6],100%
same,Population Fragmented Nuclei (%),[6],51% and 57%
same,Population Healthy Nuclei (%),[6],11% and 13%
same,Population Hoechst High Intensity Objects (%),[6],42% and 29%
same,Population Membrane Permeable-Phenotype (%),[6],43% and 50%
same,Population Mitochondria Different-Phenotype (%),[6],37% and 35%
same,Population Mitotic Cells (%),[6],0%
same,Population Normal (%),[6],58% and 70%
same,Population Pyknosed Nuclei (%),[6],37% and 28%
same,Population Tubulin-Different-Phenotype (%),[6],56% and 28%
same,Total Cell Count,[6],250 and 144
Cl.N=C(N)NC(=O)Cc1c(Cl)cccc1Cl [GUANFACINE HYDROCHLORIDE],Population Apoptotic (%),[1],80% and 100%
same,Population Fragmented Nuclei (%),[1],28% and 20%
same,Population Healthy Nuclei (%),[1],55% and 72%
same,Population Hoechst High Intensity Objects (%),[1],4% and 2%
same,Population Membrane Permeable-Phenotype (%),[1],5% and 8%
same,Population Mitochondria Different-Phenotype (%),[1],1% and 2%
same,Population Mitotic Cells (%),[1],19% and 0%
same,Population Normal (%),[1],95% and 97%
same,Population Pyknosed Nuclei (%),[1],16% and 7%
same,Population Tubulin-Different-Phenotype (%),[1],2% and 6%
same,Total Cell Count,[1],165 and 129
same,Population Apoptotic (%),[2],87% and 77%
same,Population Fragmented Nuclei (%),[2],27% and 18%
same,Population Healthy Nuclei (%),[2],61% and 74%
same,Population Hoechst High Intensity Objects (%),[2],1%
same,Population Membrane Permeable-Phenotype (%),[2],10% and 12%
same,Population Mitochondria Different-Phenotype (%),[2],3% and 7%
same,Population Mitotic Cells (%),[2],12% and 22%
same,Population Normal (%),[2],98%
same,Population Pyknosed Nuclei (%),[2],11% and 7%
same,Population Tubulin-Different-Phenotype (%),[2],7% and 10%
same,Total Cell Count,[2],280 and 130
same,Population Apoptotic (%),[3],75% and 83%
same,Population Fragmented Nuclei (%),[3],32% and 18%
same,Population Healthy Nuclei (%),[3],56% and 74%
same,Population Hoechst High Intensity Objects (%),[3],3% and 0%
same,Population Membrane Permeable-Phenotype (%),[3],5% and 8%
same,Population Mitochondria Different-Phenotype (%),[3],3% and 4%
same,Population Mitotic Cells (%),[3],25% and 16%
same,Population Normal (%),[3],96% and 99%
same,Population Pyknosed Nuclei (%),[3],10% and 7%
same,Population Tubulin-Different-Phenotype (%),[3],2% and 5%
same,Total Cell Count,[3],194 and 160
same,Population Apoptotic (%),[4],84% and 83%
same,Population Fragmented Nuclei (%),[4],25% and 15%
same,Population Healthy Nuclei (%),[4],64% and 76%
same,Population Hoechst High Intensity Objects (%),[4],0% and 2%
same,Population Membrane Permeable-Phenotype (%),[4],9% and 10%
same,Population Mitochondria Different-Phenotype (%),[4],2% and 4%
same,Population Mitotic Cells (%),[4],15% and 16%
same,Population Normal (%),[4],99% and 97%
same,Population Pyknosed Nuclei (%),[4],9% and 7%
same,Population Tubulin-Different-Phenotype (%),[4],4% and 5%
same,Total Cell Count,[4],326 and 160
same,Population Apoptotic (%),[5],89% and 90%
same,Population Fragmented Nuclei (%),[5],28% and 16%
same,Population Healthy Nuclei (%),[5],60% and 73%
same,Population Hoechst High Intensity Objects (%),[5],2% and 3%
same,Population Membrane Permeable-Phenotype (%),[5],4% and 8%
same,Population Mitochondria Different-Phenotype (%),[5],3% and 4%
same,Population Mitotic Cells (%),[5],10% and 9%
same,Population Normal (%),[5],97% and 96%
same,Population Pyknosed Nuclei (%),[5],10%
same,Population Tubulin-Different-Phenotype (%),[5],3% and 6%
same,Total Cell Count,[5],262 and 217
same,Population Apoptotic (%),[6],90% and 95%
same,Population Fragmented Nuclei (%),[6],21% and 14%
same,Population Healthy Nuclei (%),[6],68% and 74%
same,Population Hoechst High Intensity Objects (%),[6],2% and 1%
same,Population Membrane Permeable-Phenotype (%),[6],8% and 10%
same,Population Mitochondria Different-Phenotype (%),[6],3% and 1%
same,Population Mitotic Cells (%),[6],9% and 4%
same,Population Normal (%),[6],97% and 98%
same,Population Pyknosed Nuclei (%),[6],10% and 11%
same,Population Tubulin-Different-Phenotype (%),[6],4% and 3%
same,Total Cell Count,[6],440 and 213
Cl.Cl.OCCOCCN1CCN(C(c2ccccc2)c2ccc(Cl)cc2)CC1 (stereo not given) [HYDROXYZINE HYDROCHLORIDE],Population Apoptotic (%),[1],60% and 80%
same,Population Fragmented Nuclei (%),[1],29% and 13%
same,Population Healthy Nuclei (%),[1],61% and 78%
same,Population Hoechst High Intensity Objects (%),[1],0% and 1%
same,Population Membrane Permeable-Phenotype (%),[1],11% and 9%
same,Population Mitochondria Different-Phenotype (%),[1],4% and 6%
same,Population Mitotic Cells (%),[1],40% and 20%
same,Population Normal (%),[1],99% and 98%
same,Population Pyknosed Nuclei (%),[1],9% and 7%
same,Population Tubulin-Different-Phenotype (%),[1],7% and 8%
same,Total Cell Count,[1],208 and 139
same,Population Apoptotic (%),[2],58% and 88%
same,Population Fragmented Nuclei (%),[2],20% and 26%
same,Population Healthy Nuclei (%),[2],66%
same,Population Hoechst High Intensity Objects (%),[2],1% and 2%
same,Population Membrane Permeable-Phenotype (%),[2],9% and 5%
same,Population Mitochondria Different-Phenotype (%),[2],10% and 7%
same,Population Normal (%),[2],98% and 97%
same,Population Pyknosed Nuclei (%),[2],13% and 6%
same,Population Tubulin-Different-Phenotype (%),[2],6% and 7%
same,Total Cell Count,[2],316 and 141
same,Population Apoptotic (%),[3],96% and 77%
same,Population Fragmented Nuclei (%),[3],25% and 9%
same,Population Healthy Nuclei (%),[3],63% and 77%
same,Population Hoechst High Intensity Objects (%),[3],1% and 2%
same,Population Membrane Permeable-Phenotype (%),[3],8% and 5%
same,Population Mitochondria Different-Phenotype (%),[3],4% and 1%
same,Population Normal (%),[3],98% and 97%
same,Population Pyknosed Nuclei (%),[3],10% and 12%
same,Population Tubulin-Different-Phenotype (%),[3],7% and 1%
same,Total Cell Count,[3],232 and 148
same,Population Apoptotic (%),[4],73% and 61%
same,Population Fragmented Nuclei (%),[4],23% and 31%
same,Population Healthy Nuclei (%),[4],63% and 60%
same,Population Hoechst High Intensity Objects (%),[4],2%
same,Population Membrane Permeable-Phenotype (%),[4],10% and 12%
same,Population Mitochondria Different-Phenotype (%),[4],8% and 13%
same,Population Mitotic Cells (%),[4],26% and 38%
same,Population Normal (%),[4],97%
same,Population Pyknosed Nuclei (%),[4],12% and 7%
same,Population Tubulin-Different-Phenotype (%),[4],4% and 9%
same,Total Cell Count,[4],359 and 168
same,Population Apoptotic (%),[5],89% and 90%
same,Population Fragmented Nuclei (%),[5],24% and 14%
same,Population Healthy Nuclei (%),[5],62% and 76%
same,Population Hoechst High Intensity Objects (%),[5],2%
same,Population Membrane Permeable-Phenotype (%),[5],4% and 5%
same,Population Mitochondria Different-Phenotype (%),[5],3%
same,Population Mitotic Cells (%),[5],10%
same,Population Normal (%),[5],97%
same,Population Pyknosed Nuclei (%),[5],13% and 8%
same,Population Tubulin-Different-Phenotype (%),[5],4% and 0%
same,Total Cell Count,[5],300 and 230
same,Population Apoptotic (%),[6],83%
same,Population Fragmented Nuclei (%),[6],17% and 27%
same,Population Healthy Nuclei (%),[6],68% and 64%
same,Population Hoechst High Intensity Objects (%),[6],2% and 5%
same,Population Membrane Permeable-Phenotype (%),[6],8% and 10%
same,Population Mitochondria Different-Phenotype (%),[6],6% and 5%
same,Population Mitotic Cells (%),[6],16%
same,Population Normal (%),[6],97% and 94%
same,Population Pyknosed Nuclei (%),[6],13% and 8%
same,Population Tubulin-Different-Phenotype (%),[6],4% and 5%
same,Total Cell Count,[6],456 and 231

# From ChEMBL document CHEMBL5724801, “EUbOPEN Chemogenomics Library - Multiplex” (2024)
